Source: ChEMBL document CHEMBL3997766, “Synthesis and pre-clinical studies of new amino-acid ester thiazolide prodrugs” (Eur J Med Chem, 2017)

Tests used:
Rattus norvegicus [1] = experiment: Toxicity in Sprague-Dawley rat assessed as erosions in stomach at 75 mg/kg administered as oral gavage qd for 28 consecutive days followed by 2 weeks recovery period by microscopic method; type: organism-based; conditions: in vivo, 336 h
Outline: (§1)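 Sub-acute study in Sprague-Dawley rats dosed orally with a suspension at 10, 30 and 75 mg/kg once daily for 28 consecutive days. Four groups of up to 30 rats each (15M/15F).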

Canis familiaris [2] = experiment: Toxicity in Beagle dog assessed as body weight gain up to 25 mg/kg, po administered as gelatin capsule once daily for 28 days measured on day 29; type: organism-based, Canis lupus familiaris; conditions: in vivo, 672 h
Outline: (§2)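 Sub-acute study in Beagle dogs dosed orally by gelatin capsule at 5, 15 and 25 mg/kg once a day for 28 consecutive days.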

Rattus norvegicus [3] = experiment: Toxicity in Sprague-Dawley rat assessed as mixed cell inflammation in stomach at 30 to 75 mg/kg administered as oral gavage qd for 28 consecutive days measured on day 29 by microscopic method; type: organism-based; conditions: in vivo
Outline: (§3)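 Sub-acute study in Sprague-Dawley rats: 10, 30 or 75 mg/kg given orally once a day for 28 consecutive days as a yellow suspension. There were 4 groups of up to 30 rats each (15M/15F), including a control. Body weight, clinical observations and terminal findings were assessed.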

Rattus norvegicus [4] = experiment: Toxicity in Sprague-Dawley rat assessed as eosinophilic cytoplasmic bodies in leukocytes of duodenum at 75 mg/kg administered as oral gavage qd for 28 consecutive days measured on day 29 by microscopic method; type: organism-based; conditions: in vivo; outline: as §1
Rattus norvegicus [5] = experiment: Neurotoxicity in Sprague-Dawley rat assessed as decreased abdominal tone at 1000 mg/kg administered via oral gavage as single dose after 4 to 24 hrs; type: toxicity, organism-based; conditions: in vivo
Outline: (§4)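 Three groups of 10 rats (5M/5F) received a single dose by oral gavage of 100, 300 or 1000 mg/kg, and an untreated group served as control. Clinical signs of CNS effects were recorded at 4 and 24 h after treatment.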

Rattus norvegicus [6] = experiment: Oral bioavailability in Sprague-Dawley rat assessed as Tizoxanide-glucuronide level at 28 mg/kg; type: ADME, organism-based; conditions: in vivo
Outline: (§5)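 Rats in groups of three got a single oral dose (30 mg/kg) or a single intravenous injection (6 mg/kg). Serial blood samples were taken at 5, 10, 15 and 30 min and at 1, 2, 4, 8, 23 and 24 h post-dose for plasma drug and glucuronide levels. Bioavailability came from oral versus intravenous AUC after dose correction to 30 mg/kg.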

Rattus norvegicus [7] = experiment: Toxicity in Sprague-Dawley rat assessed as hemorrhage in duodenum at 75 mg/kg administered as oral gavage qd for 28 consecutive days measured on day 29 by microscopic method; type: organism-based; conditions: in vivo; outline: as §1
Rattus norvegicus [8] = experiment: Toxicity in Sprague-Dawley rat assessed as hemorrhage in stomach at 75 mg/kg administered as oral gavage qd for 28 consecutive days followed by 2 weeks recovery period by microscopic method; type: organism-based; conditions: in vivo, 336 h; outline: as §1
Canis familiaris [9] = experiment: Toxicity in Beagle dog at 5 to 75 mg/kg, po administered as gelatin capsule qd for 28 consecutive days; type: organism-based, Canis lupus familiaris; conditions: in vivo
Rattus norvegicus [10] = experiment: Toxicity in Sprague-Dawley rat assessed as body weight gain at 75 mg/kg administered as oral gavage qd for 28 consecutive days measured during last 2 weeks of dosing relative to control; type: organism-based; conditions: in vivo, 336 h; outline: as §1
Rattus norvegicus [11] = experiment: Toxicity in Sprague-Dawley rat assessed as increase in serum chloride level at 30 mg/kg administered as oral gavage qd for 28 consecutive days followed by 2 weeks recovery period measured on day 43; type: organism-based; conditions: in vivo, 336 h; outline: as §1
Rattus norvegicus [12] = experiment: Neurotoxicity in Sprague-Dawley rat assessed as labored breathing at 1000 mg/kg administered as single dose via oral gavage after 4 to 24 hrs; type: toxicity, organism-based; conditions: in vivo; outline: as §4
Canis familiaris [13] = experiment: Toxicity in Beagle dog assessed as decrease in cholesterol level up to 25 mg/kg, po administered as gelatin capsule once daily for 28 days measured on day 29; type: organism-based, Canis lupus familiaris; conditions: in vivo, 672 h; outline: as §2
Plasma [14] = experiment: Drug metabolism in Sprague-Dawley rat assessed as tizoxanide level in plasma administered via oral gavage qd for 28 consecutive days; type: ADME
Outline: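 In a sub-acute study, Sprague-Dawley rats were dosed once daily for 28 consecutive days at 10, 30 or 75 mg/kg, given as a yellow suspension. There were four groups of up to 30 rats each (15M/15F) to assess systemic exposure.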

Rattus norvegicus [15] = experiment: Cmax in Sprague-Dawley rat assessed as Tizoxanide level in plasma at 30 mg/kg, po administered as single dose; type: ADME, organism-based; design: dose 30 mg/kg, route oral; conditions: in vivo
Outline: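 Rats in groups of three received one compound as a single oral dose (30 mg/kg) or a single intravenous injection (6 mg/kg), with four compounds studied separately. Serial blood samples were drawn at 5, 10, 15 and 30 min and at 1, 2, 4, 8, 23 and 24 h post-dose. Plasma parent drug and metabolites were quantified and PK parameters were derived.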

Rattus norvegicus [16] = experiment: Toxicity in Sprague-Dawley rat assessed as eosinophilic cytoplasmic bodies in epithelial cells of stomach at 10 to 75 mg/kg administered as oral gavage qd for 28 consecutive days measured on day 29 by microscopic method; type: organism-based; conditions: in vivo; outline: as §3
Canis familiaris [17] = experiment: Toxicity in Beagle dog assessed as gross necropsy up to 25 mg/kg, po administered as gelatin capsule once daily for 28 days followed by two weeks of recovery period; type: organism-based, Canis lupus familiaris; conditions: in vivo, 672 h; outline: as §2
Plasma [18] = experiment: Prodrug activation in Sprague-Dawley rat assessed as tizoxanide formation in plasma at 6.3 mg/kg, iv administered as single dose measured after 5 mins; type: organism-based; conditions: in vivo; outline: as §5
Rattus norvegicus [19] = experiment: Toxicity in Sprague-Dawley rat assessed as eosinophilic cytoplasmic bodies in leukocytes of duodenum at 75 mg/kg administered as oral gavage qd for 28 consecutive days followed by 2 weeks recovery period by microscopic method; type: organism-based; conditions: in vivo, 336 h; outline: as §1
Canis familiaris [20] = experiment: Toxicity in Beagle dog assessed as effect on hematology up to 25 mg/kg, po administered as gelatin capsule once daily for 28 days measured on day 29; type: organism-based, Canis lupus familiaris; conditions: in vivo, 672 h; outline: as §2
Rattus norvegicus [21] = experiment: Toxicity in Sprague-Dawley rat assessed as decrease in serum total albumin level at 75 mg/kg administered as oral gavage qd for 28 consecutive days followed by 2 weeks recovery period measured on day 43; type: organism-based; conditions: in vivo, 336 h; outline: as §1
Canis familiaris [22] = experiment: Drug metabolism in Beagle dog assessed as tizoxanide-glucuronide level in plasma administered orally as gelatin capsule once daily for 28 days measured on day 1 and 29; type: ADME, Canis lupus familiaris; conditions: po, 672 h
Outline: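 Beagle dogs received the drug orally in a single gelatin capsule at 5, 15 or 25 mg/kg once daily for 28 consecutive days in a sub-acute toxicity study assessing systemic exposure.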

Canis familiaris [23] = experiment: Toxicity in Beagle dog assessed as emesis at 25 mg/kg, po administered as gelatin capsule once daily for 28 days measured on day 29 followed by 2 weeks recovery period measured on day 43; type: organism-based, Canis lupus familiaris; conditions: in vivo; outline: as §2
Canis familiaris [24] = experiment: Toxicity in Beagle dog assessed as early death at 5 to 25 mg/kg, po administered as gelatin capsule once daily for 28 days followed by 2 weeks recovery period measured on day 43; type: organism-based, Canis lupus familiaris; conditions: in vivo
Outline: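 Sub-acute study in Beagle dogs: 5, 15 or 25 mg/kg/day given orally in a single gelatin capsule once a day for 28 consecutive days to assess systemic exposure and toxicity, with NOAEL determination.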

Rattus norvegicus [25] = experiment: Elimination half life in Sprague-Dawley rat assessed as Tizoxanide level in plasma at 6.3 mg/kg, iv administered as single dose; type: ADME, organism-based; conditions: in vivo
Canis familiaris [26] = experiment: Toxicity in Beagle dog up to 25 mg/kg, po administered as gelatin capsule once daily for 28 days by ophthalmoscopic method; type: organism-based, Canis lupus familiaris; conditions: in vivo, 672 h; outline: as §2

For `CC(C)(C)[C@H](N)C(=O)Oc1ccccc1C(=O)Nc1ncc([N+](=O)[O-])s1.Cl`, the Activity (Rattus norvegicus [1]) was “Non-Toxic”, the Activity (Canis familiaris [2]) was “Non-Toxic” and the Activity (Rattus norvegicus [3]) was “Toxic”. The Activity (Rattus norvegicus [4]) was “Toxic”, the Activity (Rattus norvegicus [5]) was “Toxic” and the F (Rattus norvegicus [6]) was 13%. The Activity (Rattus norvegicus [7]) was “Toxic”, the Activity (Rattus norvegicus [8]) was “Non-Toxic” and the Activity (Canis familiaris [9]) was “Non-Toxic”. The Activity (Rattus norvegicus [10]) was 4 to 5%, the Activity (Rattus norvegicus [11]) was “Toxic” and the Activity (Rattus norvegicus [12]) was “Toxic”. For the same molecule, the Activity (Canis familiaris [13]) was “Toxic”, the Drug metabolism (Plasma [14]) was “Dose-dependent effect” and the Cmax (Rattus norvegicus [15]) was 6190 ng/mL. For the same molecule, the Activity (Rattus norvegicus [16]) was “Toxic”, the Activity (Canis familiaris [17]) was “Non-Toxic” and the Drug metabolism (Plasma [18]) was “Metabolite_Detected”. The Activity (Rattus norvegicus [19]) was “Non-Toxic”, the Activity (Canis familiaris [20]) was “Non-Toxic” and the Activity (Rattus norvegicus [21]) was “Toxic”. For the same molecule, the Drug metabolism (Canis familiaris [22]) was “Dose-dependent effect”, the Activity (Canis familiaris [23]) was “Non-Toxic” and the Activity (Canis familiaris [24]) was “Non-Toxic”. For the same molecule, the “beta t1/2” value (Rattus norvegicus [25]) was 22.8 min and the Activity (Canis familiaris [26]) was “Non-Toxic”.
